# PubChem BioAssay
# Values without a mark were called inactive.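 The calls were made as follows, unless noted: active = viability at or below 10% of carrier control in both of two separate runs; inconclusive = viability at or below 10% in only one of the two runs; inactive = the rest.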
# Test: SK-BR-3 cell growth inhibitors, pilot screen, 24 h, human (AID 572);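 also: compound exposure lasted between 18 and 24 h rather than exactly 24 h; 100% = carrier-treated control wells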
# Conditions: SK-BR-3 viability, CellTiter-Glo luminescence, at 10 µM, hits give low values
row,Structure (SMILES),viability [%]
1,Cc1nnc(NC(=O)CCC(=O)N2CCC(C)CC2)s1,86
2,Cc1ccc(-c2ccc(=O)n(CC(=O)NCCCN3CCCCC3C)n2)cc1 (stereo not drawn),97
3,O=C(CN1CCN(Cc2ccccc2)CC1)Nc1ccc(Cl)cn1,94
4,O=C(Nc1cccc(OCC(=O)N2CCOCC2)c1)C1CCCCC1,109
5,O=C(CN1CCN(c2ccccn2)CC1)N1c2ccccc2CCc2ccccc21,95
6,CCOc1ccc(NC(=O)C2CC(=O)N(CC)C(=Nc3ccc4c(c3)OCO4)S2)cc1 (stereo not drawn),87
7,CNC(=O)NCCN1CCCC1=O,110
8,CCCNC(=O)c1cc(S(=O)(=O)N2CCc3ccccc32)ccc1F,89
9,Cc1cc(NC(=O)c2cnn3c(C(F)F)cc(C4CC4)nc23)no1,131
10,CCOC(=O)Cc1csc(/C(=N/O)C(N)=O)n1,94
11,O=C(COC(=O)c1cccc(S(=O)(=O)N2CCc3ccccc32)c1)NC1CCS(=O)(=O)C1 (stereo not drawn),90
12,CN1[C@@H](CC(=O)c2ccccc2)CCC[C@H]1C[C@H](O)c1ccccc1,63
13,O=C(CSc1n[nH]c(=O)[nH]c1=O)c1ccccc1,110
14,CC(O)Cn1cnc2c1c(=O)n(C)c(=O)n2C (stereo not drawn),107
15,O=C(CNCC1CCCO1)Nc1ccccc1-n1cccc1 (stereo not drawn),80
16,COc1cccc(N2CCN(CC(=O)c3c[nH]c4ccc(OC)cc34)CC2C)c1 (stereo not drawn),104
17,COC(=O)c1c(NC(=O)CCc2ccc(C)o2)sc(C)c1C,112
18,O=C(COC(=O)c1cc(S(=O)(=O)N2CCOCC2)cs1)c1ccccc1,115
19,Cc1ccc(S(=O)(=O)NCC(=O)OCN2C(=O)c3ccccc3C2=O)cc1,94
20,COc1ccc(C(=O)Nc2ccc(S(=O)(=O)Nc3onc(C)c3C)cc2)cc1,91

row,Structure (SMILES),viability [%]
1,O=C(O)CCN(CCC(=O)O)c1nnc(SCc2ccccc2)s1,91
2,CS(=O)(=O)N(CC(=O)N1CCc2ccccc2C1)c1ccc2c(c1)OCO2,129
3,C=CCSc1nnc(NC(=O)c2ccc(S(=O)(=O)NCC3CCCO3)cc2)s1 (stereo not drawn),97
4,OC(CCCN1CCC(O)(c2ccc(Cl)cc2)CC1)c1ccc(F)cc1 (stereo not drawn),89
5,COc1ccc(C(O)C(CN2CCOCC2)c2ccccc2)cc1F (stereo not drawn),107
6,C=CCn1c(SCC(=O)NCC2CCCO2)nc2scc(-c3ccco3)c2c1=O (stereo not drawn),112
7,Cc1ccc(C)c(CSc2nnc(CCN)o2)c1,101
8,Cc1c(N=C2SCC(=O)N2c2c(C)n(C)n(-c3ccccc3)c2=O)c(=O)n(-c2ccccc2)n1C,120
9,COc1cc(C2N=C(c3ccccc3)NO2)cc(Br)c1O (stereo not drawn),90
10,CC1(C)Cc2c(sc3c2C2=NCCN2C=N3)CS1,87
11,Cc1ccc(C(C(=O)NC2CCCCC2)N(C(=O)c2csnn2)C2CCCC2)o1 (stereo not drawn),108
12,Cc1cn2c(-c3ccncc3)nnc2s1,144
13,CCOc1ccc(S(=O)(=O)Nc2ccc(Cl)cn2)c(C)c1C,121
14,CN(C)CCC(c1ccc(Br)cc1)c1ccccn1 (stereo not drawn),110
15,COc1ccc(C(c2nnnn2C2CCCC2)N2CCC(C)CC2)c(OC)c1 (stereo not drawn),154
16,COCCN(CCOC)C(=O)CCn1c(=O)oc2ccccc21,95
17,CCOC(=O)c1sc2cccc(F)c2c1N,105
18,CC1=NN(c2ccccc2)C(=O)C1,96
19,COc1nc(-c2ccc(Cl)cc2)ccc1-c1noc(-c2ccncc2)n1,109

# Test: HUVEC growth inhibition – cell-based, human, primary screen (AID 575;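 active = viability at or below 30% in both replicate assays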;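 also: 100% = median of untreated cell wells with 0.1% DMSO on each plate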)
# Conditions: HUVEC proliferation, CellTiter-Glo luminescence, 72 h; at 10 µM; hits give low values
# Method in brief: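 System – primary HUVEC, no more than 12 passages · Medium – Low-serum (2% FBS) EBM, supplemented · Times – 72 h exposure, 37 °C, 5% CO2, 30 min RT equilibration · Measured by – luminescent ATP assay · Read-out – % viability relative to median vehicle-well signal on each plate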
row,Structure (SMILES),viability [%]
1,Cc1nnc(NC(=O)CCC(=O)N2CCC(C)CC2)s1,105
2,Cc1ccc(-c2ccc(=O)n(CC(=O)NCCCN3CCCCC3C)n2)cc1 (stereo not drawn),99
3,O=C(CN1CCN(Cc2ccccc2)CC1)Nc1ccc(Cl)cn1,88.8
4,O=C(Nc1cccc(OCC(=O)N2CCOCC2)c1)C1CCCCC1,90
5,O=C(CN1CCN(c2ccccn2)CC1)N1c2ccccc2CCc2ccccc21,88.1
6,CCOc1ccc(NC(=O)C2CC(=O)N(CC)C(=Nc3ccc4c(c3)OCO4)S2)cc1 (stereo not drawn),109
7,CNC(=O)NCCN1CCCC1=O,112
8,CCCNC(=O)c1cc(S(=O)(=O)N2CCc3ccccc32)ccc1F,113
9,Cc1cc(NC(=O)c2cnn3c(C(F)F)cc(C4CC4)nc23)no1,79.6
10,CCOC(=O)Cc1csc(/C(=N/O)C(N)=O)n1,94.7
11,O=C(COC(=O)c1cccc(S(=O)(=O)N2CCc3ccccc32)c1)NC1CCS(=O)(=O)C1 (stereo not drawn),114
12,CN1[C@@H](CC(=O)c2ccccc2)CCC[C@H]1C[C@H](O)c1ccccc1,81.4
13,O=C(CSc1n[nH]c(=O)[nH]c1=O)c1ccccc1,105
14,CC(O)Cn1cnc2c1c(=O)n(C)c(=O)n2C (stereo not drawn),106
15,O=C(CNCC1CCCO1)Nc1ccccc1-n1cccc1 (stereo not drawn),106
16,COc1cccc(N2CCN(CC(=O)c3c[nH]c4ccc(OC)cc34)CC2C)c1 (stereo not drawn),83.9
17,COC(=O)c1c(NC(=O)CCc2ccc(C)o2)sc(C)c1C,90.5
18,O=C(COC(=O)c1cc(S(=O)(=O)N2CCOCC2)cs1)c1ccccc1,93.3
19,Cc1ccc(S(=O)(=O)NCC(=O)OCN2C(=O)c3ccccc3C2=O)cc1,99.6
20,COc1ccc(C(=O)Nc2ccc(S(=O)(=O)Nc3onc(C)c3C)cc2)cc1,108

row,Structure (SMILES),viability [%]
1,O=C(O)CCN(CCC(=O)O)c1nnc(SCc2ccccc2)s1,107
2,CS(=O)(=O)N(CC(=O)N1CCc2ccccc2C1)c1ccc2c(c1)OCO2,102
3,C=CCSc1nnc(NC(=O)c2ccc(S(=O)(=O)NCC3CCCO3)cc2)s1 (stereo not drawn),84.3
4,OC(CCCN1CCC(O)(c2ccc(Cl)cc2)CC1)c1ccc(F)cc1 (stereo not drawn),73.1
5,COc1ccc(C(O)C(CN2CCOCC2)c2ccccc2)cc1F (stereo not drawn),109
6,C=CCn1c(SCC(=O)NCC2CCCO2)nc2scc(-c3ccco3)c2c1=O (stereo not drawn),88.2
7,Cc1ccc(C)c(CSc2nnc(CCN)o2)c1,41.5
8,Cc1c(N=C2SCC(=O)N2c2c(C)n(C)n(-c3ccccc3)c2=O)c(=O)n(-c2ccccc2)n1C,113
9,COc1cc(C2N=C(c3ccccc3)NO2)cc(Br)c1O (stereo not drawn),87.5
10,CC1(C)Cc2c(sc3c2C2=NCCN2C=N3)CS1,108
11,Cc1ccc(C(C(=O)NC2CCCCC2)N(C(=O)c2csnn2)C2CCCC2)o1 (stereo not drawn),101
12,Cc1cn2c(-c3ccncc3)nnc2s1,87.4
13,CCOc1ccc(S(=O)(=O)Nc2ccc(Cl)cn2)c(C)c1C,91
14,CN(C)CCC(c1ccc(Br)cc1)c1ccccn1 (stereo not drawn),80.3
15,COc1ccc(C(c2nnnn2C2CCCC2)N2CCC(C)CC2)c(OC)c1 (stereo not drawn),91.4
16,COCCN(CCOC)C(=O)CCn1c(=O)oc2ccccc21,105
17,CCOC(=O)c1sc2cccc(F)c2c1N,80.8
18,CC1=NN(c2ccccc2)C(=O)C1,74.6
19,COc1nc(-c2ccc(Cl)cc2)ccc1-c1noc(-c2ccncc2)n1,103
